S1P3 antagonist = blocks the human S1P3 receptor | Q99500 | CHO S1P3 NFAT-BLA reporter, FRET fluorescence, antagonist mode | inhibition, % at 4.98 µM | 0.27% of 170,000 active | AID 485;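 active = inhibition above the plate cutoff, the mean inhibition of test wells on that plate plus 3 SD, cut at about 28% in these data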;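 note: cells challenged with S1P at its EC80 of 0.8 µM; blue over green emission ratio from cleaved BLA substrate after 4 h stimulation; 0% = S1P-stimulated wells and 100% = unstimulated DMSO-only wells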
Target sequence (Q99500 whole entry, looked up): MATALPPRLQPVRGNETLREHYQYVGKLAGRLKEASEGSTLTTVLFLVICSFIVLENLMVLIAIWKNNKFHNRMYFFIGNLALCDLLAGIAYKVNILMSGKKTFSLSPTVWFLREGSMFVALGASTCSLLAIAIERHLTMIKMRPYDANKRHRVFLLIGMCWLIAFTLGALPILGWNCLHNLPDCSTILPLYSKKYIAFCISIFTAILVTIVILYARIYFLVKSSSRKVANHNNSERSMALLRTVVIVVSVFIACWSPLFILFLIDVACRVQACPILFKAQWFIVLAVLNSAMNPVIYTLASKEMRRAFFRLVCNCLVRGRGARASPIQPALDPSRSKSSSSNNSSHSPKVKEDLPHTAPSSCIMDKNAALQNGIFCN
Calb biofilm kill = mixtures killing C. albicans biofilm | C. albicans biofilm persisters + clotrimazole, fluorescence viability; primary screen in compound mixtures of four per well | inhibition, % at 7.6 µM | 0.02% of 120,000 active | AID 1242;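 active = inhibition above 30.3% in the primary screen of four-compound pools, then above 30% when the compound was retested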;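 note: compounds exposed to preformed 24 h biofilms for 48 h; 0% = untreated biofilm control and 100% = clotrimazole plus chlorhexidine kill blank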
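Test system: C. albicans biofilms. Buffer or medium: RPMI/MOPS medium, pH 7.0. Timing: 48 h compound exposure at 37 °C. Technique: Alamar Blue fluorescence. Evaluation: percent inhibition of biofilm viability.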
S1P4 antagonist = antagonists of human S1P4 receptor. O95977. S1P4-expressing cells, antagonist mode, reporter read-out. inhibition, % at 4.98 µM. 0.26% of 220,000 active. AID 1510; in the data active = inhibition above about 29%;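 note: 0% = wells stimulated with agonist and 100% = vehicle wells without agonist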
Pf gametocyte = P. falciparum stage V gametocyte viability inhibition. P. falciparum stage V gametocytes, ATP luminescence, 24 h. 0.065% of 150,000 active. AID 743093. inhibition, % at 10.9 µM;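 active = inhibition above the mean plus 3 SD of compounds within the control limits, set per campaign, cut at about 38% in these data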;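 note: 0% = DMSO wells and 100% = medium only without gametocytes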
S1P4 ag = activates the human S1P4 receptor; O95977; S1P4-expressing cell line, agonist reporter assay; activation, % at 4.98 µM; 0.35% of 220,000 active; AID 1509; in the data active = activation above about 11%;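 note: 0% = DMSO vehicle and 100% = reference agonist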
S1P4 antag conf = human S1P4 antagonism, confirmation. AID 1524. 71% of 520 active. inhibition, % at 4.98 µM. shares compounds with S1P4 antagonist. S1P4-expressing cell line, antagonist mode, reporter read-out; in the data active = inhibition above about 30%
S1P1 antag = human S1P1 antagonism as S1P4 antagonist counter-screen. shares compounds with S1P4 antagonist. cell-based S1P1 antagonist counterscreen, inhibition. inhibition, % at 4.98 µM. 37% of 520 active. AID 1564; in the data active = inhibition above about 40%;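 note: receptor stimulated with S1P near its EC80; 0% = agonist stimulated wells and 100% = vehicle only wells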
* marks the source's active call; other numbers are inactive results. Hits are enriched below; roughly 0.77% of the tested compounds scored in any of these assays.

Results for CC1Cn2c(nnc2-c2cc3ccccc3cc2O)S1 (stereo not given) ?
S1P3 antagonist: -2; S1P4 antagonist: 34*; Pf gametocyte: -17; S1P4 ag: 1; S1P4 antag conf: 6; S1P1 antag: 26

What do the screens show for `C[C@H](NC(=O)c1nc[nH]c1C(=O)N[C@@H](Cc1ccccc1)C(=O)OCc1ccccc1)C(=O)OCc1ccccc1`?
Pf gametocyte: 7

What do the screens show for `OC(COc1ccc(CNCCc2ccc(C(F)(F)F)cc2)cc1)CN1CCCCC1` (stereo not given)?
S1P3 antagonist: -26; Calb biofilm kill: 22; S1P4 antagonist: 30*; S1P4 ag: -2; S1P4 antag conf: 41*; S1P1 antag: 28

Results for C/C(CC(=O)Nc1ccc(F)cc1)=N\NC(=O)Cc1csc(N)n1 ?
S1P3 antagonist: 2; Calb biofilm kill: 17; S1P4 antagonist: -4; Pf gametocyte: -1; S1P4 ag: 0

How did C=C(C)C1Cc2nc(N)nc(C)c2C1 (stereo not given) do in these assays?
S1P3 antagonist: -14; S1P4 antagonist: -26; S1P4 ag: -1

What do the screens show for `CC(C)(C)c1ccc(OCc2ccc(C(=O)N/N=C/c3ccc(O)c(O)c3)cc2)cc1`?
S1P3 antagonist: 8; Calb biofilm kill: 17; S1P4 antagonist: 33*; S1P4 ag: 0; S1P4 antag conf: 63*; S1P1 antag: 27

How did COc1cc(CNCCc2ccc(S(N)(=O)=O)cc2)ccc1OCc1ccc(Cl)cc1 do in these assays?
S1P4 antagonist: -5; S1P4 ag: 2

How did CS(=O)(=O)c1ncc(Cl)c(C(=O)Nc2ccc3ccccc3c2)n1 do in these assays?
S1P3 antagonist: 0; Calb biofilm kill: 6; S1P4 antagonist: 41*; Pf gametocyte: -14; S1P4 ag: -3; S1P4 antag conf: 119*; S1P1 antag: 54*

Results for COc1ccc(N(C(=O)CCl)C(C(=O)NCCc2ccccc2)c2cccs2)cc1 (stereo not given) ?
S1P3 antagonist: -8; Calb biofilm kill: 7; S1P4 antagonist: 30*; Pf gametocyte: -13; S1P4 ag: 0; S1P4 antag conf: 99*; S1P1 antag: 16

How did CN(C)CCCNC(=O)/C(=C\c1ccc(-c2ccc(Br)cc2)o1)NC(=O)c1ccccc1 do in these assays?
S1P3 antagonist: -17; Calb biofilm kill: 9; S1P4 antagonist: -4; Pf gametocyte: -8; S1P4 ag: -1

Results for NS(=O)(=O)c1ccc(CCNC(=O)c2cc3ccccc3oc2=O)cc1 ?
Pf gametocyte: 8

What do the screens show for `CCNc1nc(NC(C)(C)C)nc(N2CCCCC2)n1`?
S1P3 antagonist: -13; Calb biofilm kill: 1; S1P4 antagonist: 44*; S1P4 ag: -1; S1P4 antag conf: 92*; S1P1 antag: 21

Results for CC(=O)N1/C(=C/c2ccc(N(C)C)cc2)C(=O)c2ccccc21 ?
S1P3 antagonist: -26; Calb biofilm kill: 0; S1P4 antagonist: 30*; Pf gametocyte: -12; S1P4 ag: -4; S1P4 antag conf: 91*; S1P1 antag: 91*

How did Cc1ccc(S(=O)(=O)Nc2cccc3cccnc23)cc1 do in these assays?
S1P4 antagonist: 42*; Pf gametocyte: -6; S1P4 ag: 4; S1P4 antag conf: 110*; S1P1 antag: 98*

What do the screens show for `CCC(NC(=O)Nc1nnc(C(F)(F)F)s1)(C(F)(F)F)C(F)(F)F`?
S1P4 antagonist: 38*; S1P4 ag: 0; S1P4 antag conf: 51*; S1P1 antag: 7

What do the screens show for `C[C@@H](C(=O)CC(=O)OC(C)(C)C)[C@@H](O)c1c(F)cccc1Cl`?
Pf gametocyte: -16

How did CC1(C)C(=O)Nc2ccccc2N1C(=O)Cn1ncc(Cl)c(Cl)c1=O do in these assays?
S1P3 antagonist: -3; Calb biofilm kill: 8; S1P4 antagonist: 95*; Pf gametocyte: -18; S1P4 ag: 0; S1P4 antag conf: 87*; S1P1 antag: 33

How did Cc1ccc(C(=O)N/C(=C\c2ccc(-c3ccc(Cl)cc3)o2)C(=O)NCCCN(C)C)cc1 do in these assays?
S1P3 antagonist: -2; Calb biofilm kill: -13; S1P4 antagonist: 36*; Pf gametocyte: 6; S1P4 ag: -1; S1P4 antag conf: 2; S1P1 antag: -5

What do the screens show for `O=C(O)CCn1c(=O)[nH]c2ccccc2c1=O`?
S1P3 antagonist: -29; S1P4 antagonist: 36*; S1P4 ag: -2; S1P4 antag conf: 0; S1P1 antag: -12

High-throughput results: PubChem, several laboratories
